Rows were chosen to be rich in hits. Some 3.1% of all compounds tested hit in one or more screens of this group.
PP5 primary = inhibitors of human protein phosphatase 5 (PP5) | AID 1987 | P53041 | purified PP5c, OMFP substrate fluorescence | 320,000 tested, 0.18% active | inhibition, % at 6.7 µM;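 active = inhibition above the campaign's mean inhibition across all tested compounds plus 3 SD, cut at about 9.5% in these data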;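 also: 0% = DMSO only and 100% = 100 µM cantharidin control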
CTSL1 counter = counter-screen for PFM18AAP inhibitors: inhibitors of F. hepatica cathepsin L1 | recombinant F. hepatica cathepsin L1, Z-Leu-Arg-MCA fluorescence | inhibition, % at 5.96 µM | 300,000 tested, 0.49% active;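 active = inhibition above the mean of all tested compounds plus 3 SD, set per screening campaign, cut at about 17% in these data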;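 also: 0% = plate median of test compound wells and 100% = 1 µM Z-Phe-Ala-diazomethylketone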
NadD inh = NadD (S. aureus) enzyme inhibition; 360,000 tested, 0.78% active; inhibition, % at 20 µM; AID 602399; purified NadD enzyme, colorimetric absorbance read-out; in the data active = inhibition above about 26%
HCV core dimer = HCV core protein dimerization inhibition. TR-FRET GST/Flag-core106 dimerization, 1536-well. inhibition, % at 5 µM. 300,000 tested, 0.33% active;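 active = inhibition above the mean of all tested compounds plus 3 SD, set per screening campaign, cut at about 45% in these data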
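Assay system: GST-tagged and Flag-tagged HCV core protein residues 1-106 / Times: compound-protein-antibody incubation 4 h at 22.5 °C / Signal: time-resolved FRET, ex 340 nm, em 617 and 671 nm / Evaluation: % inhibition based on acceptor/donor emission ratio / Benchmarks: wells lacking GST-core106 and wells with excess unlabelled core106 / Repeats: singlicate, one well per compound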
Myeloid diff 2 = myeloid differentiation induction; ER-HoxA9 myeloid progenitors, lysozyme-GFP differentiation, flow cytometry; calls only at 10 µM; 360,000 tested, 1% active;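 active = normalized GFP-positive differentiation at or above the plate's own cutoff, the solvent-only control mean plus 3 SD; inconclusive = no clear call, values can overlap the other calls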;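 also: cells exposed to compound for four days before flow analysis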
PP1 counter = PP1-alpha (human) inhibition in PP5 counter-screen. P62136. purified PP1alpha, OMFP fluorescence. inhibition, % at 6.7 µM. 320,000 tested, 0.9% active. AID 2235;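 active = inhibition above the mean inhibition of all tested compounds plus 3 SD, computed separately for each screening campaign, cut at about 15% in these data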
Target sequence (P62136 whole entry, looked up): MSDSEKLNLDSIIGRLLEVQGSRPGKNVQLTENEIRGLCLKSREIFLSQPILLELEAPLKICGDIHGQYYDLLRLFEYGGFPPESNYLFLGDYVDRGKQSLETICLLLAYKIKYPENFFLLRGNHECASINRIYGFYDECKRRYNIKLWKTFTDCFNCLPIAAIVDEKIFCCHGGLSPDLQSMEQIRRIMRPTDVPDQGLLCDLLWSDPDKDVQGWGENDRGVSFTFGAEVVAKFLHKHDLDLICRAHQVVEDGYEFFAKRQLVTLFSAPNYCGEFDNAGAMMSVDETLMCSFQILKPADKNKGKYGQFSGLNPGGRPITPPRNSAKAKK
Numbers without * were called inactive; i = inactive; u = inconclusive; x = no result given; + = active, no number.

SMILES | PP5 primary | CTSL1 counter | NadD inh | HCV core dimer | Myeloid diff 2 | PP1 counter
COc1cccc(/C=C2/SC(=S)N(CC(=O)Nc3nnc(C)s3)C2=O)c1 | x | x | 39.4* | x | i | x
CN(C)c1ccc(NC(=O)CSc2nnc(-c3ccco3)c(-c3ccco3)n2)cc1 | 4.0 | 3.2 | 25.8 | 38.3 | x | 3.3
CCN1/C(=C/c2cc[n+](C)cc2)C=Cc2cc(C)ccc21 | 4.0 | 11.6 | -5.8 | -26.6 | + | 0.4
O=C(NC(=S)Nc1ccc(-c2ccc(CO)o2)cc1)c1cccs1 | 2.0 | 10.7 | 20.8 | 51.1* | i | 8.8
CN1C(=O)C(O)(CC(=O)c2ccccc2O)c2cc(Br)ccc21 (centres undefined) | -1.1 | 3.3 | 2.1 | -2.8 | u | -0.7
Cc1ccc(Cn2cc(CN3CC(N4CCSCC4)CS3(=O)=O)nn2)cc1 (centres undefined) | x | x | -1.2 | x | i | x
O=C(NC1CCCCC1)N1CCN(C2CCCCC2)CC1 | 2.1 | 0.8 | -3.9 | -1.6 | i | -3.9
CCNC(=O)C1(C)CCN(Cc2ccccc2C#N)C1 (centres undefined) | x | x | -3.6 | x | i | x
Cn1c(SCc2cccc(F)c2)nnc1-c1cnccn1 | -0.7 | 54.2* | -11.9 | 1.9 | i | -5.7
O=C(COC(=O)c1cccc(S(=O)(=O)N2CCc3ccccc3C2)c1)NCc1ccco1 | 3.6 | -3.7 | 1.3 | 51.4* | i | 3.4
OCCNc1nc(-c2ccccc2)c2cc(Br)ccc2n1 | 0.9 | -7.3 | -2.1 | -10.9 | i | 5.6
CNC(=S)N1CCN(c2c(F)cc3c(=O)c(C(=O)O)cn(C4CC4)c3c2OC)CC1C (centres undefined) | 4.8 | 0.4 | 1.9 | -5.5 | i | 15.9*
Cc1cc(/C=N/NC(N)=S)c(O)c(/C=N/NC(N)=S)c1 | -7.0 | 19.5* | 4.6 | -4.1 | i | 10.3
C#CCOCCOCCOCCNc1nc(N2CCN(C(=O)C(Cc3cc4ccccc4[nH]3)n3cc(C(N)C(C)CC)nn3)CC2)nc(N2CCN(C(=O)C(Cc3cc4ccccc4[nH]3)n3cc(C(N)C(C)CC)nn3)CC2)n1 (centres undefined) | 3.7 | 0.4 | 41.6* | 0.9 | i | 27.2*
Cc1ccc(S(=O)(=O)N2CCOCC2)cc1NC(=O)COC(=O)c1ccc(Br)cc1 | x | x | -4.1 | x | i | x
O=C(N/N=C/c1ccc([N+](=O)[O-])s1)c1cccc(Br)c1 | -0.7 | 0.9 | 2.7 | -9.7 | + | 3.1
CC(=O)N1CCN(S(=O)(=O)c2cccc(C(=O)OCC(=O)N(CCC#N)c3ccc(F)cc3)c2)CC1 | -3.8 | x | 7.0 | x | i | 0.4
CCCCNc1c(-c2ccc(SC(C)CC)cc2)nc2cnccn12 (centres undefined) | x | x | 20.1 | x | + | x
CN(C)C(CNC(=O)CCc1nc2cc(Cl)ccc2n(Cc2ccccc2)c1=O)c1ccccc1 (centres undefined) | 0.1 | 1.2 | 0.1 | 7.6 | i | 9.8
CC(C)c1ccc(-c2nn(-c3ccccc3)cc2C2C(C#N)=C(N)OC3=C2C(=O)CC(C)(C)C3)cc1 (centres undefined) | 7.2 | -0.9 | 27.4 | 48.0* | i | 8.4
COc1ccc(CC(=O)NCC(=O)N/N=C/c2ccc(C)o2)cc1 | -0.2 | 0.0 | -3.7 | 9.9 | i | 0.1
N#CC1(NC(=O)COC(=O)c2ccc(-c3ccc(O)cc3)cc2)CCCCC1 | 2.3 | x | 0.8 | x | i | 16.1*
CC(C)(CN1CCN(c2ccccc2)CC1)NS(=O)(=O)c1ccccc1 | 0.5 | 0.2 | -1.9 | 3.3 | i | 2.2
Cc1cc(N2CCCC2)ccc1NC(=O)COc1ccccc1 | x | x | 29.8 | x | + | x
Cn1c(=O)c2c(nc(CN3CCc4ccccc4C3)n2Cc2cccc(Cl)c2)n(C)c1=O | 0.8 | 0.0 | 5.4 | 2.9 | + | 9.9
SMILES | PP5 primary | CTSL1 counter | NadD inh | HCV core dimer | Myeloid diff 2 | PP1 counter
OC(CN1c2ccccc2Sc2ccccc21)Cn1nnc2ccccc21 (centres undefined) | 5.7 | 17.2* | -3.7 | 2.2 | i | 3.4
COc1ccc(S(=O)(=O)N(C)c2ccc(C(=O)NCc3ccco3)cc2)cc1OC | -1.5 | 0.8 | -5.8 | -3.6 | i | -3.7
O=C(c1ccccc1)N(C(=O)c1ccccc1)N1CCCC1 | x | x | -2.1 | x | i | x
COc1ccccc1OCC(=O)NC1CC(C)(C)NC(C)(C)C1 | 0.6 | -4.6 | -0.8 | -5.5 | i | -2.0
COCCN(C(=O)CCl)C(C(=O)NC1CCCCC1)c1ccccc1C (centres undefined) | 0.1 | 27.3* | -2.0 | 7.4 | i | -2.4
COc1cc(/C=N/NC(=O)CSc2cc(C)c(Br)cc2C)ccc1O | 1.2 | 4.7 | 16.8 | 4.1 | i | 2.5
CCCn1c(/C=C/c2ccco2)nc2ccccc21 | 1.2 | 0.1 | 23.2 | 50.9* | i | 2.0
CN1c2ccccc2C(C)(C)C12C=Nc1c(ccc3ccccc13)O2 (centres undefined) | 4.3 | 21.3* | 9.1 | -16.1 | i | 5.2
Cc1c(Cc2ccccc2)c(=O)oc2cc(OC(=O)c3ccccc3)ccc12 | -1.1 | -13.6 | -5.4 | 7.3 | i | -6.4
CC(OC(=O)c1ccc(NS(=O)(=O)c2ccc3[nH]c(=O)[nH]c3c2)cc1)C(=O)Nc1ccc(Cl)cc1 (centres undefined) | 1.2 | 2.2 | 6.9 | 6.0 | i | -4.6
CC[C@@]12C(=O)N(c3cccc(F)c3)C(=O)N1[C@H](c1ccc(Br)cc1)[C@@H]1C(=O)N(C(C)(C)C)C(=O)[C@@H]12 | 3.1 | -0.5 | -6.7 | 5.4 | i | 3.5
Nc1cccc(N2C(=O)c3cccc4c(N)ccc(c34)C2=O)c1 | -1.8 | -4.5 | -5.6 | -7.9 | + | -4.4
O=C1C2CCCN2c2ccc(S(=O)(=O)N3CCOCC3)cc2N1Cc1cccc(C(F)(F)F)c1 (centres undefined) | 1.2 | -1.0 | x | 7.8 | x | 30.0*
COC(=O)[C@H](Cc1ccccc1)NC(=O)/C=C/[C@H]1O[C@@H](n2cc(C)c(=O)[nH]c2=O)C[C@@H]1O | x | x | 0.6 | x | i | x
COc1cc(OC)cc(C(=O)NC(C(=O)NNC(=O)CN(C)S(=O)(=O)c2ccc(C)cc2)C(C)C)c1 (centres undefined) | x | x | -9.2 | x | i | x
O=C(N=Nc1c(O)[nH]c2ccc(Br)cc12)c1ccco1 | x | x | -1.2 | x | i | x
CCC1CCC(C(=O)NC(CCSC)C(=O)NCCN(CC(C)C)CC(C)C)CC1 (centres undefined) | 0.9 | 30.9* | -10.0 | 0.4 | i | -3.5
Cc1nn(Cc2cccc(C(=O)NN)c2)c(C)c1Cl | 1.5 | -6.6 | 4.8 | -2.6 | + | -4.0
COc1ccc(C2c3ccc(O)cc3Oc3ncn4nc(-c5cccnc5)nc4c32)cc1OC (centres undefined) | 2.8 | -0.8 | 8.2 | 11.3 | + | -0.3
C#CCOCCOCCOCCNc1nc(N2CCN(C(=O)CCCCCCCCCCNC(=O)Cn3cc(CCCCCN)nn3)CC2)nc(N2CCN(C(=O)CCCCCCCCCCNC(=O)[C@@H]([C@H](C)O)n3cc(C)nn3)CC2)n1 | -1.2 | 3.8 | 7.6 | -3.3 | i | 9.3
O=C(O)CN1C(=O)/C(=C\c2cc(Br)ccc2OCc2ccccc2F)SC1=S | 0.4 | 2.7 | 14.9 | 9.2 | i | 16.1*
CCOc1ccc(N(C)S(=O)(=O)c2ccc(-c3ccc(=O)[nH]n3)s2)cc1 | 2.4 | 40.4* | 12.8 | 21.0 | i | 11.4
Cc1cccc(NC(=O)CN2C(=O)N/C(=C/c3ccc(-c4cccc(C(=O)O)c4C)o3)C2=O)c1 | -0.1 | 5.5 | -5.5 | -9.6 | i | -0.4
Cc1nnc(SCC2=C(C(=O)O)N3C(=O)C(NC(=O)c4cccc(F)c4F)C3SC2)s1 (centres undefined) | -0.3 | 29.3* | 3.7 | 1.2 | i | -3.4
